Measurements gathered from unrelated publications.
Lines come from different studies, so protocols differ.
Observed: cell growth or viability

C[C@H](Nc1ccc2c(c1)OCCn1cc(N3C(=O)OC[C@H]3C(F)F)nc1-2)C(N)=O — EC50 (HCC1954; 5 days): 108 nM
CN(C)CC[C@@H](c1ccc(Cl)cc1)c1ccccn1 — IC50 (FaDu; 72 h): > 20000 nM
O=C(O)c1ccc(CN2CCC(CN[C@@H]3C[C@H]3c3ccccc3)CC2)cc1 — EC50 (TF-1a; resazurin; 96 h): 76.4 nM
CC[C@@]1(O)C(=O)OCc2c1cc1n(c2=O)Cc2cc3ccccc3nc2-1 — IC50 (P388; MTT; 96 h): 14 nM
CC/C(=C(\c1ccccc1)c1ccc(OCCN(C)C)cc1)c1ccccc1 — EC90 (CAPAN-1; ATP luminescence; 72 h): 28400 nM
COc1cccc2c1C(=O)c1c(O)c3c(c(O)c1C2=O)C[C@@](O)(C(=O)CO)C[C@@H]3O[C@H]1C[C@H](N)[C@H](O)[C@H](C)O1 — IC90 (SUM159; MTT; 48 h): > 20000 nM
COc1cc(Nc2nccc(-c3cnn4nc(OC)ccc34)n2)cc(C(F)(F)F)c1 — IC50 (SK-MEL3; ATP luminescence): 1600 nM
CC(=O)Nc1cccc(-n2c(=O)n(C3CC3)c(=O)c3c(Nc4ccc(I)cc4F)n(C)c(=O)c(C)c32)c1 — viability (SW-620; resazurin; 6.25 nM; 72 h): 38.8%
COc1ccc(-c2c(-c3ccc(C#N)c(F)c3)nc(N3CCC(N)CC3)n(C)c2=O)cc1F — EC50 (TF-1a; resazurin; 96 h): 7.87 nM
CC(C)C[C@H](NC(=O)[C@H](Cc1ccccc1)NC(=O)c1cnccn1)B(O)O — IC50 (SAOS-2; ATP luminescence): 25 nM
